# Only some compounds are listed: those with a hit (about 4.8% of all), similar ones and a draw of the others.
# APP 5'UTR act: activates APP 5'UTR luciferase reporter. SH-SY5Y APP 5'UTR luciferase reporter, luminescence; zero percent = DMSO vehicle wells. activation, % at 2 µM. 190,000 compounds, 1% hits. AID 1276;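 active = activation above a set limit, based on mean plus 3 SD of controls, cut at about 140% in these data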
# NF-kB neuron act: NF-kB expression increase, human neuronal cells | NF-kB reporter expression; stronger effect = higher value | 190,000 compounds, 1.6% hits | AID 1239 | fold change at 12.5 µM; in the data active = fold change above about 3.3
# STAT1 activator: activators of IFN-gamma induced STAT1 signaling; 200,000 compounds, 2.6% hits; activation (% of control), % at 5.5 µM; AID 932; NIH 3T3 STAT1-luciferase reporter, luminescence; 100% = IFN-gamma alone, no compound;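 active = activation above the screen-wide mean activation plus 3 SD, cut at about 130% in these data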
# FLuc inhib CS: inhibits firefly luciferase, flagging false hits in luciferase inhibition screens; inhibition, % at 10 µM; ATPLite firefly luciferase biochemical luminescence, 10 min; P08659; 200,000 compounds, 1.5% hits;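 active = inhibition above about 50% when tested at 10 µM, limit read from the data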
# Target sequence (P08659 whole entry, looked up): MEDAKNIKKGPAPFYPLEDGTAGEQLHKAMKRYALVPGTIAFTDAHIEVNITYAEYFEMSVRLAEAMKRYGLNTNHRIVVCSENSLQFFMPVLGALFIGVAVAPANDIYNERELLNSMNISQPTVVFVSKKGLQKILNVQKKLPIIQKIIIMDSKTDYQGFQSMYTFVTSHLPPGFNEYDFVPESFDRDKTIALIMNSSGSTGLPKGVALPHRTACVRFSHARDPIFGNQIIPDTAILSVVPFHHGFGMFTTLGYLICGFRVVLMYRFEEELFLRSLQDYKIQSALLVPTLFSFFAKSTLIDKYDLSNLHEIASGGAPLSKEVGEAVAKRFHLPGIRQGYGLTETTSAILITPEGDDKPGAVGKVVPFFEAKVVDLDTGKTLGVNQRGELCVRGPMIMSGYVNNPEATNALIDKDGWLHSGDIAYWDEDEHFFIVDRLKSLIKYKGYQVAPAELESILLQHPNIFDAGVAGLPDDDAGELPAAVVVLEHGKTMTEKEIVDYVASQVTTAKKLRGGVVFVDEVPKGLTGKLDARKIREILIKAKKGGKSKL
# APP transl inh: APP translation inhibition | 190,000 compounds, 0.82% hits | SH-SY5Y APP 5'UTR-luciferase reporter, luminescence | inhibition, % at 2 µM;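 active = inhibition above a set limit, derived from the sample mean plus 3 SD, cut at about 45% in these data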
# FLuc stim CS: affects firefly luciferase, flagging false hits in luciferase stimulation screens | 200,000 tested, under 10 active | activation factor at 10 µM | P08659 | ATPlite luciferase biochemical, luminescence, 10 min; 0 = ATP-free wells, 1 = DMSO control;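 active = luciferase activation factor, scaled between plate controls, of at least 2 with compound at 10 µM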
#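 assay system = Luciferase/luciferin detection reagent, cell-free biochemical luciferase assay | also added = ATP substrate | times = 10 min post-reagent at room temperature | measured by = luminescence from luciferase reaction | measure = luciferase activation, seen as luminescence increase over controls | benchmarks = low control with PBS replacing ATP, high control enzyme plus ATP without compound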
# Numbers stand for hits; n = inactive; x = no result shown.
SMILES,APP 5'UTR act,NF-kB neuron act,STAT1 activator,FLuc inhib CS,APP transl inh,FLuc stim CS
CCOC(=O)c1c(-n2c(C)cc(/C=C3/C(=O)NC(=O)N(CC)C3=O)c2C)sc2c1CCCC2,n,x,n,x,n,x
COc1ccccc1N(CC(=O)NC1CCCC1)C(=O)c1cnn(C(C)C)c1,n,n,n,n,n,n
O=[N+]([O-])c1cc(S(=O)(=O)c2ccc(O)c([N+](=O)[O-])c2)ccc1O,n,n,n,n,n,n
O=C(/C=C/c1ccccc1)c1c(O)n(CCc2ccccc2)c(=O)[nH]c1=O,n,n,n,n,n,n
CCN1/C(=C\C=C\C2=[N+](CC)c3ccccc3C2(C)C)C(C)(C)c2ccccc21,n,n,n,n,93,n
Cc1nc(Cl)sc1C(=O)Nc1ccc2ccccc2c1,n,5.5,134,n,n,n
CN1CCC(OC(=O)C2c3ccccc3Oc3ccccc32)CC1,n,n,n,n,n,n
O=C1CN=C(c2ccccc2)c2oc3ccc(Br)cc3c2N1,n,n,n,n,n,n
CC1=CC2/C=C(\C)CCC(O)C(O)/C=C/C(=O)C23C(=O)NC(CC(C)C)C3C1C (configuration not stated),n,n,n,n,45,n
CC1CCN(CC(=O)c2ccc3c(c2)OCCO3)CC1,146,n,139,n,n,n
C/C1=C\[C@@H](C)C/C=C/[C@H]2[C@@H]3O[C@]3(C)[C@@H](C)[C@H]3[C@H](Cc4c[nH]c5ccccc45)NC(=O)[C@]32C(=O)/C=C/C(=O)[C@@H]1O,n,n,n,n,84,n
Nc1cc(Cl)c2nonc2c1[N+](=O)[O-],n,n,n,n,96,n
COc1ccc(-c2nc3ccccc3c(=O)n2-c2cccnc2)cc1,n,n,n,n,n,n
CC(=O)OC(C)(C)/C=C/C(=O)[C@](C)(O)[C@H]1[C@H](O)C[C@@]2(C)[C@@H]3CC=C4[C@H](C[C@H](O)C(=O)C4(C)C)[C@]3(C)C(=O)C[C@]12C,n,n,n,n,90,n
O=c1[nH]c(=O)n(-c2ccccc2)c(O)c1/C=C1/C(c2ccccc2)=Nc2ccccc21,n,n,n,n,68,n
CCN1CCN(c2nc3ccccc3s2)CC1,n,4.7,n,n,n,n
CN(C)C(=O)Oc1ccc(-c2cn3cc(C(F)(F)F)ccc3n2)cc1,n,n,138,54,n,n
CCCn1ncc(CN2CCCC(C(=O)c3cccc(OC)c3)C2)c1C (configuration not stated),n,n,n,n,n,n
COc1cc(/C=C/C(=O)c2c(O)n(CCc3ccccc3)c(=O)[nH]c2=O)ccc1O,n,n,n,56,n,n
CC(=O)Nc1ccccc1C(=O)OCC(=O)c1ccccc1Cl,n,n,n,n,n,n
O=C(Nc1ccc(Cl)cc1)Nc1nccs1,n,n,n,n,60,n
CN(C)C(=O)Oc1c(Cl)cc(Cl)c2ccccc12,n,n,n,n,n,n
Cc1ccc(N2C(=O)/C(=C/c3ccc(CN(CCC#N)S(C)(=O)=O)o3)C(=O)NC2=S)cc1,n,n,n,n,n,n
COc1cccc(OC)c1C1=NCC(=O)Nc2c1oc1ccc(Br)cc21,n,n,n,n,93,n
CN(C)C(=O)Oc1ccc(-c2cn3cc(Cl)ccc3n2)cc1,167,6.8,141,86,n,n
SMILES,APP 5'UTR act,NF-kB neuron act,STAT1 activator,FLuc inhib CS,APP transl inh,FLuc stim CS
O=S(=O)(c1ccc(Cl)cc1)N1CC1c1ccccc1 (configuration not stated),n,n,n,n,n,n
O=P(c1ccccc1)(c1nc2ccccc2s1)N1CCOCC1 (configuration not stated),n,n,n,n,n,n
C=Cc1ccc(Cn2c(C(=O)O)c(C=O)c3ccccc32)cc1,n,n,n,n,n,n
CC1(C(O)(C#CCN2CCCCC2)c2ccccc2)CCCC1 (configuration not stated),n,n,n,n,n,n
CN1C(=O)C(=Cc2c(OCc3cnc(Cl)s3)ccc3ccccc23)C(=O)N(C)C1=O,n,n,n,n,n,n
CC(=O)Nc1ccccc1C(=O)OCc1ccccc1F,n,n,145,n,n,n
COC(=O)C(O)(c1ccc(NC(=O)NC2CCCCC2)cc1)C(F)(F)F (configuration not stated),n,n,144,n,n,n
COc1cc(CC2(CCc3ccncc3)C(=O)N(C)C(=O)N(C)C2=O)cc(OC)c1OC,n,n,n,n,n,n
COc1ccc(-c2nc3ccccc3c(=O)o2)cc1,n,n,n,55,n,n
Cc1ccc(OP(N)(=O)Oc2ccc(C)cc2)cc1,n,n,n,n,n,n
CCOC(=O)c1c(-n2c(C)cc(C=C3C(=O)NC(=S)NC3=O)c2C)sc2c1CCCC2,n,5.6,n,n,n,n
O=C(O)CSC(=S)N1CC2CC(C1)c1cccc(=O)n1C2 (configuration not stated),n,n,n,n,n,n
CN1CCN(C(=O)OC2c3nccnc3C(=O)N2c2ccc(Cl)cn2)CC1 (configuration not stated),n,n,n,n,n,n
COc1ccc(-n2c(O)c(/C=C/C=Nc3ccccc3)c(=O)[nH]c2=O)cc1,n,n,n,n,n,n
C[C@@H]1O[C@@H](O[C@H]2C[C@@H](O)[C@]3(CO)[C@H]4[C@H](O)C[C@]5(C)[C@@H](C6COC(=O)C6)CC[C@]5(O)[C@@H]4CC[C@]3(O)C2)[C@H](O)[C@H](O)[C@H]1O (some centres not stated),n,n,n,n,93,n
CCC(=NCCCN(C)C)c1c(O)n(-c2ccc(OC)cc2)c(=O)[nH]c1=O,n,n,n,n,n,n
CCC(=O)O[C@@H]1[C@@H](OC(C)=O)[C@@]2(O)C(C[C@H](O)C2(C)C)[C@](C)(O)[C@H]2CC[C@@H]3[C@@H](O)[C@]12C[C@@]3(C)O (some centres not stated),n,n,n,n,n,n
Cc1cc(C(=O)CS(=O)(=O)c2ccc(F)cc2)cc(C)c1OC(=O)N(C)C,n,n,n,63,n,n
Cc1ccc(-c2nc3ccc(Cl)cc3n2OC(=O)N(C)C)cc1,n,n,n,n,n,n
CN(C)C(=O)Oc1cccc(-c2cn3cc(Cl)ccc3n2)c1,n,n,n,75,n,n
C=C(C=O)CC1CC(O)[C@]2(C)OC3CC4OC5C[C@]6(C)O[C@]7(C)CCC8OC9C[C@]%10(C)OC%11C(C)=CC(=O)OC%11CC%10OC9C[C@@H](C)C8OC7CC6O[C@]5(C)CC5OC5C4OC3CC2O1 (some centres not stated),n,n,n,n,96,n
CC1(C)CN=C(Nc2nc3ccccc3s2)S1,n,4.7,136,n,n,n
